Legend:
SK-MEL-2 [1] = assay: Cytotoxicity against human SK-MEL-2 cells; type: cell-based
Outline: (§1)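 NCI 60 human tumour cell line screen, second stage at five concentrations (100, 10, 1.0, 0.1 and 0.01 μM). Continuous drug exposure for 48 h, with cell growth estimated by sulforhodamine B protein staining. GI50 is the drug concentration giving a 50% reduction in net protein increase relative to control cells over the incubation.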

U-251 [2] = assay: Cytotoxicity against human U251 cells; type: cell-based
Outline: (§2)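 NCI 60 human tumour cell line screen; five concentration levels (100, 10, 1.0, 0.1 and 0.01 μM), 48 h continuous drug exposure. Cell growth estimated by sulforhodamine B (SRB) protein staining. GI50 taken as the drug concentration giving a 50% reduction in net protein increase relative to control cells over the incubation.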

SK-MEL-5 = assay: Anticancer activity against human SK-MEL-5 cells after 48 hrs by sulforhodamine B assay; type: functional; conditions: SK-MEL-5, 48 h
Outline: (§3)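 NCI 60-cell-line in vitro screen, second stage: five concentration levels (100, 10, 1.0, 0.1 and 0.01 μM) with 48 h continuous drug exposure. Cell growth was estimated by sulforhodamine B protein staining. GI50 is the drug concentration that gives a 50% reduction in net protein increase relative to control cells over the incubation.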

HOP-92 [3] = assay: Anticancer activity against human HOP92 cells after 48 hrs by sulforhodamine B assay; type: functional; conditions: HOP-92, 48 h; outline: as §3
NCI-H522 = assay: Cytotoxicity against human NCI-H522 cells; type: cell-based; outline: as §1
UO-31 [4] = assay: Cytotoxicity against human UO31 cells; type: cell-based; outline: as §2
SNB-75 [5] = assay: Cytotoxicity against human SNB75 cells; type: cell-based; outline: as §2
HCT-116 = assay: Cytotoxicity against human HCT116 cells; type: cell-based; outline: as §1
OVCAR-4 [6] = assay: Anticancer activity against human OVCAR4 cells after 48 hrs by sulforhodamine B assay; type: functional; conditions: OVCAR-4, 48 h; outline: as §3
UO-31 [7] = assay: Anticancer activity against human UO31 cells after 48 hrs by sulforhodamine B assay; type: functional; conditions: UO-31, 48 h
Outline: (§4)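 NCI 60-cell-line screen, second stage. Five concentration levels (100, 10, 1.0, 0.1 and 0.01 μM), 48 h continuous drug exposure. Cell growth was estimated by sulforhodamine B protein staining. GI50 is the concentration giving a 50% reduction in net protein increase relative to control cells over the drug incubation. Compounds entered this stage after an earlier single-dose screen.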

CCRF-CEM = assay: Cytotoxicity against human CCRF-CEM cells; type: cell-based; outline: as §1
OVCAR-8 = assay: Anticancer activity against human OVCAR8 cells after 48 hrs by sulforhodamine B assay; type: functional; conditions: OVCAR-8, 48 h; outline: as §3
MDA-MB-435 = assay: Anticancer activity against human MDA-MB-435 cells after 48 hrs by sulforhodamine B assay; type: functional; conditions: MDA-MB-435, 48 h; outline: as §3
HCT-15 = assay: Cytotoxicity against human HCT15 cells; type: cell-based; outline: as §1
ACHN = assay: Anticancer activity against human ACHN cells after 48 hrs by sulforhodamine B assay; type: functional; outline: as §3
LOX IMVI = assay: Anticancer activity against human LOXIMVI cells after 48 hrs by sulforhodamine B assay; type: functional; outline: as §3
SN12C = assay: Cytotoxicity against human SN12C cells; type: cell-based; outline: as §2
T47D [8] = assay: Cytotoxicity against human T47D cells; type: cell-based; outline: as §2
NCI-H23 = assay: Cytotoxicity against human NCI-H23 cells; type: cell-based; outline: as §1
NCI-H226 = assay: Anticancer activity against human NCI-H226 cells after 48 hrs by sulforhodamine B assay; type: functional; conditions: NCI-H226, 48 h; outline: as §3
RXF 393 = assay: Cytotoxicity against human RXF393 cells; type: cell-based; outline: as §1
HOP-92 [9] = assay: Cytotoxicity against human HOP92 cells; type: cell-based; outline: as §1
HOP-62 = assay: Anticancer activity against human HOP62 cells after 48 hrs by sulforhodamine B assay; type: functional; conditions: HOP-62, 48 h; outline: as §3
K562 = assay: Cytotoxicity against human K562 cells; type: cell-based; outline: as §1
SK-MEL-2 [10] = assay: Anticancer activity against human SK-MEL-2 cells after 48 hrs by sulforhodamine B assay; type: functional; conditions: SK-MEL-2, 48 h; outline: as §3
786-0 = assay: Anticancer activity against human 786-0 cells after 48 hrs by sulforhodamine B assay; type: functional; conditions: 786-0, 48 h; outline: as §3
T47D [11] = assay: Anticancer activity against human T47D cells after 48 hrs by sulforhodamine B assay; type: functional; outline: as §4
SNB-75 [12] = assay: Anticancer activity against human SNB75 cells after 48 hrs by sulforhodamine B assay; type: functional; conditions: SNB-75, 48 h; outline: as §4
Hs-578T = assay: Anticancer activity against human Hs578T cells after 48 hrs by sulforhodamine B assay; type: functional; outline: as §3
U-251 [13] = assay: Anticancer activity against human U251 cells after 48 hrs by sulforhodamine B assay; type: functional; conditions: U-251, 48 h; outline: as §4
MDA-MB-468 = assay: Anticancer activity against human MDA-MB-468 cells after 48 hrs by sulforhodamine B assay; type: functional; conditions: MDA-MB-468, 48 h; outline: as §3
OVCAR-4 [14] = assay: Cytotoxicity against human OVCAR4 cells; type: cell-based; outline: as §1
NCI/ADR-RES = assay: Cytotoxicity against human NCI/ADR-RES cells; type: cell-based; outline: as §1

Compound: Cc1ccc(C2=NNC(c3cc(Cc4ccc(O)c(C5CC(c6ccc(C)cc6)=NN5)c4)ccc3O)C2)cc1 (stereo not drawn)
- LC50 (SK-MEL-2 [1]): > 100 µM
- LC50 (U-251 [2]): > 100 µM
- GI50 (SK-MEL-5): 1.76 µM
- GI50 (HOP-92 [3]): 8.28 µM
- LC50 (NCI-H522): > 100 µM
- LC50 (UO-31 [4]): > 100 µM
- LC50 (SNB-75 [5]): > 100 µM
- LC50 (HCT-116): 55.2 µM
- GI50 (OVCAR-4 [6]): 5.36 µM
- GI50 (UO-31 [7]): 4.29 µM
- LC50 (CCRF-CEM): > 100 µM
- GI50 (OVCAR-8): 6.36 µM
- GI50 (MDA-MB-435): 8.52 µM
- LC50 (HCT-15): > 100 µM
- GI50 (ACHN): 5.56 µM
- GI50 (LOX IMVI): 7.38 µM
- LC50 (SN12C): > 100 µM
- LC50 (T47D [8]): > 100 µM
- LC50 (NCI-H23): > 100 µM
- GI50 (NCI-H226): 8.28 µM
- LC50 (RXF 393): > 100 µM
- LC50 (HOP-92 [9]): > 100 µM
- GI50 (HOP-62): 8.64 µM
- LC50 (K562): > 100 µM
- GI50 (SK-MEL-2 [10]): 5.9 µM
- GI50 (786-0): 8.39 µM
- GI50 (T47D [11]): 4.61 µM
- GI50 (SNB-75 [12]): 4.98 µM
- GI50 (Hs-578T): 5.58 µM
- GI50 (U-251 [13]): 5.84 µM
- GI50 (MDA-MB-468): 2.97 µM
- LC50 (OVCAR-4 [14]): > 100 µM
- LC50 (NCI/ADR-RES): > 100 µM

From ChEMBL document CHEMBL1782042, “Efficient microwave-assisted synthesis and antitumor activity of novel 4,4'-methylenebis[2-(3-aryl-4,5-dihydro-1H-pyrazol-5-yl)phenols]” (Eur J Med Chem, 2011)
